Results on seven molecules are retold here after ChEMBL document CHEMBL1154862, “Synthesis of potent BACE-1 inhibitors incorporating a hydroxyethylene isostere as central core” (Eur J Med Chem, 2010).

Structures are written as SMILES.

The target of one assay is Cathepsin D (Homo sapiens, UniProt P07339). The assay can be described thus: Inhibition of human liver cathepsin D after 20 mins by homogeneous time resolved fluorescence assay.
The target in assay [1] is T1, Beta-secretase 1 (Homo sapiens, UniProt P56817). The assay can be described thus: Inhibition of human BACE1 in HEK293 cells stably co-transfected with mutant APP(swAPP751) assessed as Amyloid beta 1-40 level after 24 hrs by ELISA. Format: cell-based. Put shortly: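 HEK-293 cells stably expressing Swedish mutant APP (swAPP751), grown in DMEM with 10% FCS, penicillin/streptomycin and 200 µg/mL hygromycin at 37 °C, 5% CO2. Seeded 2 × 10^4 cells/well, settled overnight, washed once with fresh medium, then inhibitor added (DMSO at most 1% final). Medium collected after 24 h; secreted Aβ1–40 measured by ELISA.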
T1 sequence (P56817 whole entry): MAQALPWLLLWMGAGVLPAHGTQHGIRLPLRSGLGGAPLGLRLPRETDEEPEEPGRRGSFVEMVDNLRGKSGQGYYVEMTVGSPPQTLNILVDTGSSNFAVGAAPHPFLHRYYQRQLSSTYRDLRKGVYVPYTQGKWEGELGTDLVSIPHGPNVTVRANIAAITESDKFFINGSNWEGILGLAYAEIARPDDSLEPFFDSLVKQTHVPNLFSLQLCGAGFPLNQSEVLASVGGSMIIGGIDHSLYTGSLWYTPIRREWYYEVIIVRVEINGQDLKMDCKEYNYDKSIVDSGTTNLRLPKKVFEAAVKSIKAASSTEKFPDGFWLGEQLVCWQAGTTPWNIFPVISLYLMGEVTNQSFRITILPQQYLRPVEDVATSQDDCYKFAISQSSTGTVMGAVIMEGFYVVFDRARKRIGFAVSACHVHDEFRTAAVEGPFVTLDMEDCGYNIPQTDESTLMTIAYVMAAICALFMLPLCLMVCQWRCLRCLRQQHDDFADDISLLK
A general note: An ELISA detects its analyte on a solid surface through an enzyme-linked reagent.

Assay [2] addresses T1, Beta-secretase 1. The assay can be described thus: Inhibition of BACE1 after 30 mins by homogeneous time resolved fluorescence assay.

Sequence of Cathepsin D (P07339 65-162 limits assumed): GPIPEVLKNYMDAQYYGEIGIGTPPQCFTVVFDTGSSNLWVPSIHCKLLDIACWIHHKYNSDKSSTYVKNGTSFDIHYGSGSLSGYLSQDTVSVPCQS
Sequence of Cathepsin D (P07339 169-412 limits assumed): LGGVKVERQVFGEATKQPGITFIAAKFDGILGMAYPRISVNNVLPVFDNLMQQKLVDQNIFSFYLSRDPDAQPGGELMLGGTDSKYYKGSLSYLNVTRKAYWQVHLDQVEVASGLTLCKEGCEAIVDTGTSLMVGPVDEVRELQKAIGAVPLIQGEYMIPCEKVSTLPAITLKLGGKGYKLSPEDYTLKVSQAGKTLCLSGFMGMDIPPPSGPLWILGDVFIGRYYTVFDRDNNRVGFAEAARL

`CC(C)[C@H](NC(=O)[C@H](C)C[C@H](O)[C@H](COCc1ccccc1)NC(=O)c1cc(C(=O)N[C@H](C)c2ccccc2)cc(N(C)S(C)(=O)=O)c1)C(=O)NCc1ccccc1`: the IC50 (commonly the concentration that inhibits the measured activity by half) on Cathepsin D was 41 nM; at Beta-secretase 1 [1] it was 1000 nM; at Beta-secretase 1 [2], 3.6 nM.

Regarding `CC(C)[C@H](NC(=O)[C@H](C)C[C@H](O)[C@H](COCc1cc(F)cc(F)c1)NC(=O)c1cc(C(=O)N[C@H](C)c2ccccc2)cc(N(C)S(C)(=O)=O)c1)C(=O)NCc1ccccc1`, the IC50 against Cathepsin D turned out to be 210 nM; on Beta-secretase 1 [1], 4500 nM.

For the molecule `CC(C)[C@H](NC(=O)[C@H](C)C[C@H](O)[C@H](COc1cc(F)cc(F)c1)NC(=O)c1cc(C(=O)N[C@H](C)c2ccccc2)cc(N(C)S(C)(=O)=O)c1)C(=O)NCc1ccccc1`, the half-maximal inhibitory concentration (IC50) amounted to 59 nM at Cathepsin D, 160 nM at Beta-secretase 1 [1] and 3.1 nM at Beta-secretase 1 [2].

Consider `CC(C)[C@H](NC(=O)[C@@H](C)C[C@H](O)[C@H](COc1cc(F)cc(F)c1)NC(=O)c1cc(C(=O)N[C@H](C)c2ccccc2)cc(N(C)S(C)(=O)=O)c1)C(=O)NCc1ccccc1`, for which the IC50 on Cathepsin D was 120 nM; on Beta-secretase 1 [1] it was 340 nM; against Beta-secretase 1 [2], 10 nM.

For the molecule `CSCC[C@H](NC(=O)[C@@H](NC(=O)OC(C)(C)C)C(C)C)C(=O)N[C@@H](COCc1cc(F)cc(F)c1)[C@@H](O)C[C@@H](C)C(=O)N[C@H](C(=O)NCc1ccccc1)C(C)C`, the IC50 at Cathepsin D was 0.63 nM; on Beta-secretase 1 [2], 10000 nM.

In the case of `CNC(=O)c1cc(C(=O)N[C@@H](COCc2cc(F)cc(F)c2)[C@@H](O)C[C@@H](C)C(=O)N[C@H](C(=O)NCc2ccccc2)C(C)C)cc(N(C)S(C)(=O)=O)c1`, the figures for the 50% inhibitory concentration (IC50) at Cathepsin D and on Beta-secretase 1 [2] were > 5000 nM and 1260 nM, respectively.

For `C[C@H](C[C@H](O)[C@H](COCc1cc(F)cc(F)c1)NC(=O)c1cc(C(=O)N[C@H](C)c2ccccc2)cc(N(C)S(C)(=O)=O)c1)C(=O)NC1CC1`, the IC50 at Cathepsin D was > 5000 nM; against Beta-secretase 1 [2], > 10000 nM.
